Measurements taken from PubChem BioAssay AID720543 (The Scripps Research Institute Molecular Screening Center, 2013).
The campaign covered roughly 370,000 compounds. About 2,000 (0.54%) were called active. What follows is part of a selection rich in actives, with near analogues and random picks from the rest. A number with no mark means an inactive call.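 The calls were made as follows: active = inhibition exceeding the mean over every tested compound plus 3 SD (cut at about 30% in these data); inactive = the rest.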

molecular target: (Lyso)-N-acylphosphatidylethanolamine lipase (Mus musculus) (UniProt Q8VD66); assay: ABHD4 inhibitors, primary screen, biochemical, fluorescence polarization, mouse (AID 720543); details: purified mABHD4, FP-Rh probe fluorescence polarization; at 8.92 µM; hits give high values;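 also: 0% = plate median of compound wells and 100% = S159A mutant with DMSO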
Sequence (Q8VD66 whole entry, looked up): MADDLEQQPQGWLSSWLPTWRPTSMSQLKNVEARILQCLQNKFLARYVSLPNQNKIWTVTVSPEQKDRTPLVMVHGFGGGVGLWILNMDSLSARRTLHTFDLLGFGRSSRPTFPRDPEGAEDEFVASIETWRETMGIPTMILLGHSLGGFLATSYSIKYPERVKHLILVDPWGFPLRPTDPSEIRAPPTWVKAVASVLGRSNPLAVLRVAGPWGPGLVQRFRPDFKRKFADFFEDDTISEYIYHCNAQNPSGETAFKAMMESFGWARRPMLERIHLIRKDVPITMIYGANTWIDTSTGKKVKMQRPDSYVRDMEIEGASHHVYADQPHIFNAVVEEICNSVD
Outline: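 Test system: mABHD4 protein | Buffer or medium: HEPES pH 7.0 buffer, 150 mM NaCl, 0.01% Pluronic F-127 | Probe or stimulus: FP-Rh fluorescent activity-based probe, added after compound pre-incubation | Timing: Pre-incubation 45 min, probe exposure 60 min, at 25 °C | Technique: Fluorescence polarization, excitation 525 nm, emission 598 nm, BODIPY TMR filters | Repeats: Single well per compound (singlicate)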

Question: For `COC(=O)CC1CCc2cc(C)cc(C(CC(C)C)NC(=O)[C@H](CC(C)C)NC(=O)OCc3ccccc3)c2O1` (some centres not stated), which inhibition is on record?
Answer: The inhibition was 1.24%.

Question: `CN1C(=O)c2cccc3c(N)ccc(c23)C1=O` was tested. Which inhibition did it give?
Answer: Its inhibition is 32.9% (active).

Question: How did the inhibition turn out when `CCCC(=O)N1CCC1(C)C(=O)NS(=O)(=O)c1ccc(Cl)cc1` (configuration not stated) was run?
Answer: The inhibition was -1.74%.

Question: For `COc1ccc(Br)cc1/C=N/Nc1ccc(S(=O)(=O)Nc2ccccc2C(=O)O)cc1[N+](=O)[O-]`, which inhibition is on record?
Answer: Its inhibition is 38.4% (active).

Question: With `CC(c1c[nH]c2ccccc12)c1c(-c2ccccc2)n(C)c2ccccc12` (configuration not stated) as the molecule, how does the inhibition read?
Answer: Its inhibition is -21.7%.

Question: How did the inhibition turn out when `O=C(CSc1nc2ccccc2n1Cc1ccccc1Cl)N/N=C\c1c[nH]c2ccccc12` was run?
Answer: Its inhibition is -14.1%.

Question: How did the inhibition turn out when `COc1cccc2c1C(=O)c1c(O)c3c(c(O)c1C2=O)CC(O)(C(C)=NNC(=O)c1ccc(Cl)c(Cl)c1)CC3OC1CC(N)C(O)C(C)O1` (configuration not stated) was run?
Answer: Its inhibition is 67.4% (active).

Question: For `O=C(/C=C/c1ccc([N+](=O)[O-])cc1)NCCSCc1ccco1`, which inhibition is on record?
Answer: Its inhibition is -1.92%.

Question: For `NC(=O)C1CCN(C(=O)c2cc(S(=O)(=O)N3CCN(c4ccccc4)CC3)ccc2Cl)CC1`, which inhibition is on record?
Answer: Its inhibition is 6.55%.

Question: Which inhibition does the source give for `COc1ccc(C(C#N)Nc2ccc(C)cc2)cc1` (configuration not stated) here?
Answer: The inhibition was 0.68%.

Question: Which inhibition does the source give for `CC1CN(/C=C/C(=O)C(F)(F)F)CC(C)O1` (configuration not stated) here?
Answer: Its inhibition is -3.37%.

Question: With `CCc1ccc(-c2nn(-c3ccccc3C)cc2C(=O)N2CCN(C3CCS(=O)(=O)C3)CC2)cc1` (configuration not stated) as the molecule, how does the inhibition read?
Answer: The inhibition was 5.26%.

Question: With `O=C(COC(=O)c1ccc(O)cc1O)c1ccc2c(c1)OCCO2` as the molecule, how does the inhibition read?
Answer: Its inhibition is 36.5% (active).

Question: For `COC(=O)c1ccc(CN(c2ccccc2OC)S(=O)(=O)c2cccs2)o1`, which inhibition is on record?
Answer: The inhibition was 4.33%.

Question: With `c1ccc2sc(NN=C3CCCC3)nc2c1` as the molecule, how does the inhibition read?
Answer: Its inhibition is 37.2% (active).

Question: `Cc1ccc(S(=O)(=O)N2CCC(C(=O)N[C@@H](C)C(=O)NCc3ccco3)CC2)cc1` was tested. Which inhibition did it give?
Answer: Its inhibition is -2.84%.

Question: For `Cc1cc(NS(=O)(=O)c2ccc(NC(=O)CSc3nnc(SCc4ccc(F)cc4)s3)cc2)nc(C)n1`, which inhibition is on record?
Answer: Its inhibition is -21.5%.

Question: `CCOc1c(Br)cc(/C=C2\C(=O)N(CCC#N)N=C2C)cc1OC` was tested. Which inhibition did it give?
Answer: Its inhibition is -10.7%.

Question: How did the inhibition turn out when `Fc1cccc(Cc2noc(CN3CCN(c4cnccn4)CC3)n2)c1` was run?
Answer: Its inhibition is -0.5%.

Question: `O=C(Nc1cc(F)cc(F)c1)OC1CCC12CCC(c1ccccc1)CC2` (configuration not stated) was tested. Which inhibition did it give?
Answer: Its inhibition is -31.2%.

Question: `CCOC(=O)C1(Cc2ccccc2)CCN(Cc2cn(C(C)=O)c3ccccc23)CC1` was tested. Which inhibition did it give?
Answer: Its inhibition is -1.19%.

Question: How did the inhibition turn out when `NNc1nc2c(Cl)cccc2s1` was run?
Answer: Its inhibition is 70.2% (active).
